Active and inactive are the calls of the source. The calls are words filed in the database; no cut-off is given here.
How the values were obtained:
[1] = system: HBMEC-2; assay: Inhibition of H2O2-induced apoptosis in human HBMEC2 cells preincubated for 24 hrs followed by H2O2 addition measured after 4 hrs by Annexin V-FITC/propidium iodide staining based flow cytometry; type: functional, cell-based
In short: (§1)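 Cells were seeded at 3.5×10^4 cells/mL in 6-well plates at 37 °C, 5% CO2. Compound was added at three concentrations for 24 h, then H2O2 (4.8 mM stock solution) to model and drug wells for 4 h. Cells were collected, washed in cold PBS and resuspended in annexin-binding buffer. Staining was annexin V-FITC 10 min, then PI 5 min, in the dark, followed by flow cytometry with quadrant gating.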

[2] = Inhibition of H2O2-induced apoptosis in human HBMEC2 cells assessed as early apoptotic cells at 1.56 uM preincubated for 24 hrs followed by H2O2 addition measured after 4 hrs by Annexin V-FITC/propidium iodide staining based flow cytometry (reference value: 8.1 %); type: functional, HBMEC-2; set-up: scale not given: the % may be the effect or the level left; in short: as §1
[3] = system: HBMEC-2; assay: Protection against H2O2-induced apoptosis in human HBMEC2 cells assessed as decrease in number of irregular cells preincubated for 24 hrs followed by H2O2 addition measured after 4 hrs by DAPI staining based inverted phase contrast microscopic analysis; type: functional, cell-based
In short: (§2)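 Cells at 3.5×10^4 cells/mL in 24-well plates were pretreated 24 h with compound at three concentrations, then H2O2 (4.8 mM stock) for 4 h. After PBS washes, cells were fixed in 4% paraformaldehyde/70% cold ethanol for 10 min. Staining was 6% Giemsa or DAPI for 5 min in the dark. Random fields were photographed at 200× by microscope, alongside control and model groups.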

[4] = Inhibition of H2O2-induced apoptosis in human HBMEC2 cells assessed as normal cells at 6.25 uM preincubated for 24 hrs followed by H2O2 addition measured after 4 hrs by Annexin V-FITC/propidium iodide staining based flow cytometry (reference value: 62.1 %); type: functional, HBMEC-2; set-up: scale not given: the % may be the effect or the level left; in short: as §1
[5] = system: HBMEC-2; assay: Protection against H2O2-induced apoptosis in human HBMEC2 cells assessed as decrease in nuclear fragmentation preincubated for 24 hrs followed by H2O2 addition measured after 4 hrs by DAPI staining based inverted phase contrast microscopic analysis; type: functional, cell-based; in short: as §2
[6] = system: SH-SY5Y; assay: Inhibition of H2O2-induced apoptosis in human SH-SY5Y cells assessed as late apoptotic cells at 3.13 uM preincubated for 24 hrs followed by H2O2 addition measured after 4 hrs by Annexin V-FITC/propidium iodide staining based flow cytometry (reference value: 26.5 %); type: functional; set-up: scale not given: the % may be the effect or the level left; in short: as §1
[7] = Inhibition of H2O2-induced apoptosis in human HBMEC2 cells assessed as early apoptotic cells at 3.13 uM preincubated for 24 hrs followed by H2O2 addition measured after 4 hrs by Annexin V-FITC/propidium iodide staining based flow cytometry (reference value: 8.1 %); type: functional, HBMEC-2; set-up: scale not given: the % may be the effect or the level left; in short: as §1
[8] = system: SH-SY5Y; assay: Protection against H2O2-induced apoptosis in human SH-SY5Y cells assessed as decrease in number of irregular cells preincubated for 24 hrs followed by H2O2 addition measured after 4 hrs by DAPI staining based inverted phase contrast microscopic analysis; type: functional, cell-based; in short: as §2
[9] = system: SH-SY5Y; assay: Protection against H2O2-induced mitochondrial dysfunction in human SH-SY5Y cells assessed as recovery of mitochondrial membrane potential at 1.56 to 6.25 uM preincubated for 24 hrs followed by H202 addition measured after 4 hrs by Rh123 staining based inverted light microscopic analysis; type: functional, cell-based
In short: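 Cells in 96-well plates (3.5×10^4 cells/mL) were grown 24 h. They were pretreated 24 h with compound at three concentrations, then exposed to H2O2 (4.8 mM stock) for 4 h. Medium was removed and Rh123 added for 30 min at 37 °C. Cells were washed twice in cold PBS and examined immediately under an inverted microscope for green fluorescence.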

[10] = Inhibition of H2O2-induced apoptosis in human HBMEC2 cells assessed as late apoptotic cells at 6.25 uM preincubated for 24 hrs followed by H2O2 addition measured after 4 hrs by Annexin V-FITC/propidium iodide staining based flow cytometry (reference value: 29.4 %); type: functional, HBMEC-2; set-up: scale not given: the % may be the effect or the level left; in short: as §1
[11] = system: SH-SY5Y; assay: Inhibition of H2O2-induced apoptosis in human SH-SY5Y cells preincubated for 24 hrs followed by H2O2 addition measured after 4 hrs by Annexin V-FITC/propidium iodide staining based flow cytometry; type: functional, cell-based; in short: as §1
[12] = system: SH-SY5Y; assay: Protection against H2O2-induced apoptosis in human SH-SY5Y cells assessed as reduction in cell shrinkage at 1.56 to 6.25 uM preincubated for 24 hrs followed by H2O2 addition measured after 4 hrs by Giemsa staining based inverted phase contrast microscopic analysis; type: functional; in short: as §2
[13] = system: HBMEC-2; assay: Protection against H2O2-induced apoptosis in human HBMEC2 cells assessed as reduction in cell shrinkage at 1.56 to 6.25 uM preincubated for 24 hrs followed by H2O2 addition and measured after 4 hrs by Giemsa staining based inverted phase contrast microscopic analysis; type: functional; in short: as §2
[14] = Inhibition of H2O2-induced apoptosis in human HBMEC2 cells assessed as early apoptotic cells at 6.25 uM preincubated for 24 hrs followed by H2O2 addition measured after 4 hrs by Annexin V-FITC/propidium iodide staining based flow cytometry (reference value: 8.1 %); type: functional, HBMEC-2; set-up: scale not given: the % may be the effect or the level left; in short: as §1
[15] = system: HBMEC-2; assay: Protection against H2O2-induced apoptosis in human HBMEC2 cells assessed as increase in cell number preincubated for 24 hrs followed by H2O2 addition measured after 4 hrs by DAPI staining based inverted phase contrast microscopic analysis; type: functional; in short: as §2
[16] = system: SH-SY5Y; assay: Protection against H2O2-induced apoptosis in human SH-SY5Y cells assessed as reduction in cell disruption at 1.56 to 6.25 uM preincubated for 24 hrs followed by H2O2 addition measured after 4 hrs by Giemsa staining based inverted phase contrast microscopic analysis; type: functional; in short: as §2
[17] = Inhibition of H2O2-induced apoptosis in human HBMEC2 cells assessed as normal cells at 3.13 uM preincubated for 24 hrs followed by H2O2 addition measured after 4 hrs by Annexin V-FITC/propidium iodide staining based flow cytometry (reference value: 62.1 %); type: functional, HBMEC-2; set-up: scale not given: the % may be the effect or the level left; in short: as §1
[18] = system: SH-SY5Y; assay: Inhibition of H2O2-induced apoptosis in human SH-SY5Y cells assessed as necrotic cells at 1.56 uM preincubated for 24 hrs followed by H2O2 addition measured after 4 hrs by Annexin V-FITC/propidium iodide staining based flow cytometry (reference value: 0.9 %); type: functional; set-up: scale not given: the % may be the effect or the level left; in short: as §1
[19] = system: Chorioallantoic membrane; assay: Induction of angiogenesis in chicken chorioallantoic membrane assessed as increase in microvessel formation at 1 mg/ml measured after 48 hrs by dissecting microscopic analysis; type: functional, cell membranes; conditions: Gallus gallus
In short: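 Fertile eggs were incubated 7 days at 37 °C and 60% humidity. A small window was opened at one end and the membrane was wetted with a drop of sterile saline. Test solution (0.5, 1 or 2 mg/mL) was applied to the allantoic membrane, with PBS for controls. After 48 h the membrane was separated from the shell, then viewed and photographed under a dissecting microscope.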

[20] = Inhibition of H2O2-induced apoptosis in human HBMEC2 cells assessed as necrotic cells at 6.25 uM preincubated for 24 hrs followed by H2O2 addition measured after 4 hrs by Annexin V-FITC/propidium iodide staining based flow cytometry (reference value: 0.4 %); type: functional, HBMEC-2; set-up: scale not given: the % may be the effect or the level left; in short: as §1
[21] = system: SH-SY5Y; assay: Inhibition of H2O2-induced apoptosis in human SH-SY5Y cells assessed as normal cells at 1.56 uM preincubated for 24 hrs followed by H2O2 addition measured after 4 hrs by Annexin V-FITC/propidium iodide staining based flow cytometry (reference value: 67.2 %); type: functional; set-up: scale not given: the % may be the effect or the level left; in short: as §1
[22] = Inhibition of H2O2-induced apoptosis in human HBMEC2 cells assessed as necrotic cells at 3.13 uM preincubated for 24 hrs followed by H2O2 addition measured after 4 hrs by Annexin V-FITC/propidium iodide staining based flow cytometry (reference value: 0.4 %); type: functional, HBMEC-2; set-up: scale not given: the % may be the effect or the level left; in short: as §1

In the case of `COc1cc(CNC(=O)/C=C/c2cc(OC)c(OC)cc2OC)ccc1O`, the inhibition [1] is reported as “Dose-dependent effect”, the Activity [2] is reported as 9.1% and the Activity [3] is reported as “Dose-dependent effect”. The Activity [4] was 81.4%, the Activity [5] was “Dose-dependent effect” and the Activity [6] was 21%. The Activity [7] was 8.9%, the Activity [8] was “Dose-dependent effect” and the Activity [9] was “Active”. The Activity [10] was 10.2%, the inhibition [11] was “Dose-dependent effect” and the Activity [12] was “Active”. For the same compound, the Activity [13] was “Active”, the Activity [14] was 8.3% and the Activity [15] was “Dose-dependent effect”. For the same compound, the Activity [16] was “Active”, the Activity [17] was 80.5% and the Activity [18] was 1.4%. The Activity [19] was “Active”, the Activity [20] was 0.1% and the Activity [21] was 70.4%. For the same compound, the Activity [22] was 0.1%.
